As usually defined, the IC50 is the concentration that inhibits the measured activity by half. High values mean lower potency, low ones higher potency.

Here are results for two molecules from ChEMBL document CHEMBL1130207, “Structure-activity relationships for acridine-substituted analogues of the mixed topoisomerase I/II inhibitor N-[2-(dimethylamino)ethyl]acridine-4-carboxamide” (J Med Chem, 1997).

The test system of one test is LLTC cell line. In words: Inhibitory concentration required to reduce Lewis lung carcinoma cell number to 50% of control cultures. Format: functional, cell-based. Particulars: Mus musculus. The method, boiled down:
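Lewis lung carcinoma cells seeded at 10³ per well and exposed to drug for 4 days. Growth read by sulforhodamine assay; IC50 is the drug concentration (nM) that cuts cell number to 50% of control cultures. Value is the mean of at least two independent determinations done in duplicate; coefficient of variation 7.9–8.5%.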

For test [1], the system named is Jurkat. In words: Inhibitory concentration required to reduce human Jurkat leukemia (JLC sensitive, wild type) cell number to 50% of control cultures. It is filed as functional, cell-based.
The subject of test [2] is Jurkat. The test is described as follows: Ratio of IC50 of mutant Jurkat leukemia (JLD) to the IC50 of Jurkat leukemia (JLC sensitive, wild type). It is filed as functional, Homo sapiens. The method, boiled down: (§1)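 Jurkat lines were each plated at 3.75 × 10³ per well and grown 4 days with drug: parental JL_C, amsacrine-resistant JL_A and doxorubicin-resistant JL_D. Growth was read by sulforhodamine assay. IC50 is the concentration giving 50% of control cell number. Ratio is IC50 in JL_A or JL_D divided by IC50 in JL_C.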

The test system of test [3] is Jurkat. In words: Ratio of IC50 of Jurkat leukemia amsacrine (JLA) to the IC50 of Jurkat leukemia (JLC sensitive, wild type). It is filed as functional, Homo sapiens. The method, boiled down: as §1
For a further test, the system named is P388. The test is described as follows: Inhibitory concentration required to reduce murine p388 leukemia cell number to 50% of control cultures. Format: functional, cell-based. Conditions: Mus musculus.

For the molecule `Cc1cccc2cc3cccc(C(=O)NCCN(C)C)c3nc12`, the IC50 in the test on LLTC cell line worked out at 5.6 nM; in the test on Jurkat [1], 46 nM; in the test with P388 it was 6.4 nM. The results for the Ratio in the test with Jurkat [2] and with Jurkat [3] were 4.8 and 4.6, respectively.
As to `CN(C)CCNC(=O)c1cccc2c(N)c3ccccc3nc12`, the values for the IC50 in the test on LLTC cell line, in the test on Jurkat [1] and in the test on P388 were 5.3 nM, 27 nM and 8 nM, respectively. Moreover, the results for the Ratio in the test with Jurkat [2] and in the test with Jurkat [3] were 6.1 and 4.6, respectively.
